# Bioassay records: PubChem, several laboratories
# GalR3 antagonist: antagonists of human GalR3. O60755. HEK293 GalR3-CNG cAMP membrane potential fluorescence; galR3 body fused to GalR1 C-terminus. inhibition, % at 3 µM. 0.44% of 360,000 active;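 active = inhibition above the screen-wide average plus 3 SD, cut at about 13% in these data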;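 also: forskolin and galanin both at EC90 stimulate the cells; cAMP rise reported by CNG channel membrane potential dye signal; 0% = forskolin plus galanin with DMSO and 100% = forskolin alone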
# Target sequence (O60755 1-299 limits assumed): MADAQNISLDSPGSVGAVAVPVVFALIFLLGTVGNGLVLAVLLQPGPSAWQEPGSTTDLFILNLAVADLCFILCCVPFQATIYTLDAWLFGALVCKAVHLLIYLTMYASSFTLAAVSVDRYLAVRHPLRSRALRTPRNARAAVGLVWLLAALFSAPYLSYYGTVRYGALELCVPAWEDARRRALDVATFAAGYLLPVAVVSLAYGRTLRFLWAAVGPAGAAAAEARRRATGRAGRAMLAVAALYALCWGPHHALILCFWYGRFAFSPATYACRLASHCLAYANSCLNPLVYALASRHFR
# Gli-Sufu block: antagonists of Gli-Sufu signaling; Sufu-KO-LIGHT fibroblasts, Gli luciferase reporter luminescence; AID 588413; inhibition, % at 5 µM; 0.74% of 340,000 active;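 active = inhibition above about 55%, limit read from the data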;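 also: 0% = DMSO-treated cells and 100% = wells with medium but no cells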
# 697 NFkB inh: inhibitors of the PMA/ionomycin-induced NF-kB reporter in 697 B cells; 0.33% of 330,000 active; AID 435022; inhibition, % at 4 µM; 697 B-cell NF-kB luciferase reporter, 16 h; in the data active = inhibition above about 35%
# Jurkat NFkB inh: lowers PMA/ionomycin-induced NF-kB signal in Jurkat cells; 0.53% of 330,000 active; inhibition, % at 4 µM; PMA/ionomycin-induced NF-kB luciferase reporter, luminescence; in the data active = inhibition above about 50%
# NR2E3 ag-1: agonists of human nuclear receptor NR2E3. 0.12% of 320,000 active. inhibition of corepressor binding, % at 4.78 µM. Q9Y5X4. GST-NR2E3/biotin-RetCOR TR-FRET, 1536-well;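 active = percent inhibition above the cutoff of mean plus 3 SD of all tested compounds, set per screening campaign, cut at about 20% in these data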;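 also: 0% = DMSO wells and 100% = biotin wells as full block of FRET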
# Target sequence (Q9Y5X4 whole entry, looked up): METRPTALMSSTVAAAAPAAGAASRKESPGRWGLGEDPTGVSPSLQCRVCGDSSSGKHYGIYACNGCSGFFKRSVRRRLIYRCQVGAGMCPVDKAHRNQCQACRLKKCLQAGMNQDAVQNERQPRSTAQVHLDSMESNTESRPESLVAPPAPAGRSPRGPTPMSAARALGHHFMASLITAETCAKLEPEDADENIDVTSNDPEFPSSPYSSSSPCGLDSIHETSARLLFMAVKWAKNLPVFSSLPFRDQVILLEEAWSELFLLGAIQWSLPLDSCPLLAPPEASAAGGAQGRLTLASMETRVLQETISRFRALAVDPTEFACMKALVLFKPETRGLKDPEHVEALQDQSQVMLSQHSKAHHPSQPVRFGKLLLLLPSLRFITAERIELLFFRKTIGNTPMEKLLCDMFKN
#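 System: GST-NR2E3 and biotin-RetCOR proteins; probe or stimulus: 7 nM biotin-RetCOR; doses: compound at 4.8 µM, single dose; schedule: Compound–protein incubation for 5 h at 4 °C; detection: time-resolved FRET; read-out: percent inhibition; controls: biotin wells as high control, 0.6% DMSO wells as low control; format: 1536-well plates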
# NR2E3 ag-2: agonists of human NR2E3 nuclear receptor; CHO-S Gal4-NCOR/VP16-NR2E3 two-hybrid, luciferase; inhibition of corepressor binding, % at 3.98 µM; AID 602229; 0.35% of 360,000 active; Q9Y5X4;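 active = inhibition above the mean of all tested compounds plus 3 SD, cut at about 70% in these data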;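 also: 0% = DMSO with NR2E3 transfected cells and 100% = cells lacking NR2E3 construct; higher means lower luciferase signal from less NR2E3 corepressor binding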
# Jurkat NFkB conf: lowers PMA/ionomycin-induced NF-kB signal in Jurkat cells; Jurkat NF-kB luciferase, 16 h; 27% of 2,700 active; AID 435020; shares compounds with Jurkat NFkB inh; inhibition, % at 4 µM;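 active = inhibition reaching about 45% at 4 µM in either replicate, limit read from the data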;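 also: plate controls were PMA/ionomycin stimulated DMSO wells for no effect and unstimulated DMSO wells for full effect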
# Active calls of the source: *; nt = not tested or not shown. An excerpt weighted towards active compounds, which were near 1.8% of everything screened.
SMILES,GalR3 antagonist,Gli-Sufu block,697 NFkB inh,Jurkat NFkB inh,NR2E3 ag-1,NR2E3 ag-2,Jurkat NFkB conf
O=C(Nc1ccc2c(c1)CCC2)c1cccs1,0,-53,-145,-176,1,-153,-108
CC(=O)c1ccc(-n2nncc2C(C)(C)C)cc1,-2,3,4,8,0,0,nt
Nc1[nH]c(C(=O)c2ccccc2)c(-c2ccc3ccccc3c2)c1C(=O)NCc1cccc2ccccc12,4,nt,nt,nt,nt,nt,nt
COc1ccc2cc(C3=CCCCC3)ncc2c1,-5,-93,-220,-198,0,-86,-115
CN(C)S(=O)(=O)c1cccc(C(=O)Nc2ccc3c(c2)CCC3)c1,-1,-76,-216,-162,0,-150,-143
CCOc1ccc2nc(N3CCCCCC3)sc2c1,nt,-84,-236,-234,0,-123,-148
CCOC(=O)c1cnc2c(ccc3ccccc32)c1N,-6,-85,-120,-166,-2,-60,-117
CCCCN(C)S(=O)(=O)c1cc2c(cc1Br)CCN2C(=O)C1CC1,-7,9,nt,nt,nt,26,nt
COc1ccc(NC(=O)N(C)[C@H]2C[C@H]3c4[nH]c5c(-c6ccccc6)cccc5c4CCN3C(=O)[C@H]2[C@H](C)O)cc1,-7,nt,nt,nt,nt,nt,nt
Cc1cc2c(cc1C)C(c1ccccc1OC(C)C)CC(=O)N2 (configuration not stated),-10,2,-76,52*,-4,-39,36
Cc1ccc(S(=O)(=O)N(C)[C@H]2C[C@H]3c4cc(-c5ccc6c(c5)OCO6)ccc4CCN3C[C@H]2[C@H](C)O)cc1,-6,nt,nt,nt,nt,nt,nt
CCOc1ccc(/C=N/Nc2cc(N3CCOCC3)ncn2)c(O)c1,0,nt,nt,nt,nt,19,nt
O=[N+]([O-])c1ccc(N2CCN(c3ccccc3)CC2)nc1,-9,-11,2,20,0,-8,nt
C[C@H](CO)N1C[C@H](C)[C@@H](CN(C)C(=O)Nc2ccnc(N3CCOCC3)c2)OCc2cn(nn2)CCCC1=O,-7,nt,nt,nt,nt,nt,nt
COc1cccc2sc3ccc(C#CC4(O)CCCCC4)cc3c(=O)c12,0,-100,-117,-194,-1,-60,-47
COC(=O)[C@]12C[C@H](CC(=O)N3CCC(c4ccccc4)CC3)C(=O)N(CCC3=CCCCC3)C1=C[C@H](C(C)(C)C)O[C@@H]2C,-5,nt,nt,nt,nt,nt,nt
Cc1ccsc1C(=O)Nc1nc2ccccc2[nH]1,-6,-72,-198,-157,-3,-120,-67
COc1ccc([N+](=O)[O-])cc1Nc1c2ccccc2nc2ccccc12,-9,40,-37,59*,2,-21,41
CCOc1ccc(N(CC(=O)Nc2ccc(C)cc2)S(=O)(=O)c2c(C)noc2C)cc1,-1,8,12,15,4,7,nt
Oc1ccc(Nc2nc3ccccc3nc2Nc2ccc(O)cc2)cc1,nt,-14,-127,84*,2,95*,54*
CCOC(=O)C1CSCCS(=O)(=O)N1Cc1ccc(Br)cc1 (configuration not stated),-3,nt,nt,nt,nt,nt,nt
C=CCN=C1NC(CCc2ccccc2)C(C(=O)OC)=C(C)N1Cc1cccc(C(F)(F)F)c1 (configuration not stated),-2,nt,nt,nt,nt,nt,nt
CCCCOCCCNC(=O)C[C@H]1C[C@@]2(C(=O)OC)C(=C[C@H](C(C)(C)C)O[C@@H]2C)N(Cc2ccccc2)C1=O,-4,nt,nt,nt,nt,nt,nt
COc1ccc(-c2nc(CCl)cs2)cc1,3,-16,-44,-28,2,-79,nt
N#Cc1cc2nc(O)c(O)nc2cc1[N+](=O)[O-],nt,-12,-16,3,2,-6,nt
SMILES,GalR3 antagonist,Gli-Sufu block,697 NFkB inh,Jurkat NFkB inh,NR2E3 ag-1,NR2E3 ag-2,Jurkat NFkB conf
CCOc1ccc(CCNC(=O)COC(=O)Cc2c[nH]c3ccccc23)cc1OCC,6,-8,9,-2,3,-5,nt
O=C(Nc1ccccc1)c1cc2ccc3ccccc3c2s1,-1,-71,12,-151,-3,-83,-65
CC(=O)NC12CC3CC(C1)CC(C(=O)OCC(=O)c1cc(C)n(C)c1C)(C3)C2,0,-63,-144,-162,nt,-150,-62
C=CS(=O)(=O)N(C(=C)C(=O)OC)S(C)(=O)=O,-4,nt,nt,nt,nt,nt,nt
O=C(NCC(=O)N(c1ccccc1F)C(C(=O)NC1CCCC1)c1cccnc1)c1ccco1 (configuration not stated),8,-7,13,-3,8,-4,nt
CC1Cc2ccccc2N1C(=O)/C=C/c1cccc(F)c1 (configuration not stated),1,-102,-127,-176,2,-85,-102
NS(=O)(=O)c1ccc(Sc2nc3ccccc3s2)c([N+](=O)[O-])c1,0,14,-30,98*,1,15,89*
COc1cccc(C(=O)OCC(=O)Nc2ccc(N3CCOCC3)cc2)c1,-4,-2,17,-4,3,-5,nt
COc1c(C)cc(C(=O)C2CCCN(C(=O)c3cc(C4CC4)[nH]n3)C2)cc1C (configuration not stated),3,2,5,8,1,-9,nt
COc1ccccc1NC(=O)Nc1ccncc1,-6,-11,2,-6,1,8,nt
Cc1ccc(S(=O)(=O)N2CCCCC2CCNC(=O)C(=O)NCc2cccnc2)cc1 (configuration not stated),-2,4,6,62*,-1,-6,17
CC(C)C[C@@H](COCc1cccc(C(F)(F)F)c1)N1CCN(C(=O)c2ccc(C(F)(F)F)cc2)CCC1=O,-8,nt,nt,nt,nt,-21,nt
COC(=O)C1C(=O)c2c([nH]c(C(=O)OC3CCCCC3)c2C)CC1C (configuration not stated),5,-24,-169,-163,0,-78,-93
CC1CCN(c2ccc3c(c2)S(=O)(=O)c2ccccc2C3=O)CC1,-4,-90,-196,-211,3,-219,-83
O=C(Nc1ccc2c(c1)CCC2)c1ccc(F)cc1,-1,-114,-230,-201,1,-159,-91
COc1ccc(N(Cc2cc3cc(OC)ccc3[nH]c2=O)S(=O)(=O)c2ccc(NC(C)=O)cc2)cc1,-6,28,-2,69*,2,9,21
CCN1C(=O)N(C(C)=O)[C@H]2C[C@H](C(=O)N3CCCC3)[C@H](C)[C@H](c3ccccc3)C[C@H]21,-6,nt,nt,nt,nt,nt,nt
COc1ccc(S(=O)(=O)N2CCCOC2CNC(=O)C(=O)NCCc2ccco2)cc1C (configuration not stated),-1,-2,2,43,-1,-40,nt
O=C(NCCC(=O)N1CCN(c2ccccn2)CC1)c1ccc(Br)cc1,-3,7,16,-1,-3,-2,nt
CCOC(=O)c1cc(CC)sc1NC(=O)c1cc([N+](=O)[O-])ccc1N1CCOCC1,-1,17,18,59*,2,-33,38
Cc1cccc(C)c1OCc1nnc(SCC(=O)O)n1-c1c(C)cccc1C,-3,nt,nt,nt,nt,nt,nt
COc1ccc(NC(=S)N/C(=N/CS(=O)(=O)c2ccccc2)c2ccccc2)cc1,-2,-28,-211,-151,2,-78,-9
CC(C)NC(=O)CN1C(=O)c2ccccc2S1(=O)=O,0,5,-20,-38,3,3,nt
O=c1cc(-c2ccc(O)cc2)oc2c(-c3c(O)cc(O)c4c(=O)cc(-c5ccc(O)cc5)oc34)c(O)cc(O)c12,-6,34,30,-6,nt,-2,nt
Cc1cnc(C(=O)Nc2ccc(N3CCN(C(=O)OC(C)(C)C)CC3)cc2)cn1,2,12,-70,64*,-3,-10,33
